Assay results reported in ChEMBL document CHEMBL1146595, “Constituents from the leaves of Phellodendron amurense var. wilsonii and their bioactivity” (J Nat Prod, 2003).

What follows are compounds tested on Radical scavenging activity (assay: Antioxidant activity assessed as DPPH free radical scavenging activity).
Format: functional
Method in brief: (§1)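 Radical-scavenging assay run by previously reported methods. Percent inhibition was recorded after a 30 min incubation.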
For `CC(C)(O)CCc1c(O[C@@H]2O[C@H](CO)[C@@H](O)[C@H](O)[C@H]2O)cc(O)c2c(=O)c(O)c(-c3ccc(O)cc3)oc12` [AMURENSIN], the IC50 was 88.3 µM.
Work on `O=c1c(O[C@@H]2O[C@H](CO)[C@@H](O)[C@H](O)[C@H]2O)c(-c2ccc(O)c(O)c2)oc2cc(O)cc(O)c12` [ISOQUERCETIN] yielded an IC50 of 32.2 µM.
In the case of VITAMIN E, the IC50 is reported as 8.3 µM.

The compounds below were run on Radical scavenging activity (assay: Antioxidant activity assessed as DPPH free radical scavenging activity at 250 uM).
Format: functional
Method in brief: as §1
Compound `CC(C)=CCc1c(O[C@@H]2O[C@H](CO)[C@@H](O)[C@H](O)[C@H]2O)cc(O)c2c1O[C@H](c1ccc(O)cc1)[C@@H](O)C2=O` has an inhibition of 34.6%.
In the case of `O=c1c(O[C@@H]2O[C@H](CO)[C@@H](O)[C@H](O)[C@H]2O)c(-c2ccc(O)cc2)oc2cc(O)cc(O)c12`, the inhibition is reported as 5.7%.
In the case of `O=c1c(O[C@@H]2O[C@H](CO)[C@H](O)[C@H](O)[C@H]2O)c(-c2ccc(O)cc2)oc2cc(O)cc(O)c12`, the inhibition is reported as 4.5%.
In the case of `CC(C)=CCc1c(O)cc(O)c2c1O[C@@H](c1ccc(O)cc1)[C@@H](O)C2=O`, the inhibition is reported as 20.9%.

These compounds were tested against T1, Tyrosinase (Homo sapiens) (UniProt P14679) (assay: Inhibition of tyrosinase at 333 uM).
T1 sequence (whole entry): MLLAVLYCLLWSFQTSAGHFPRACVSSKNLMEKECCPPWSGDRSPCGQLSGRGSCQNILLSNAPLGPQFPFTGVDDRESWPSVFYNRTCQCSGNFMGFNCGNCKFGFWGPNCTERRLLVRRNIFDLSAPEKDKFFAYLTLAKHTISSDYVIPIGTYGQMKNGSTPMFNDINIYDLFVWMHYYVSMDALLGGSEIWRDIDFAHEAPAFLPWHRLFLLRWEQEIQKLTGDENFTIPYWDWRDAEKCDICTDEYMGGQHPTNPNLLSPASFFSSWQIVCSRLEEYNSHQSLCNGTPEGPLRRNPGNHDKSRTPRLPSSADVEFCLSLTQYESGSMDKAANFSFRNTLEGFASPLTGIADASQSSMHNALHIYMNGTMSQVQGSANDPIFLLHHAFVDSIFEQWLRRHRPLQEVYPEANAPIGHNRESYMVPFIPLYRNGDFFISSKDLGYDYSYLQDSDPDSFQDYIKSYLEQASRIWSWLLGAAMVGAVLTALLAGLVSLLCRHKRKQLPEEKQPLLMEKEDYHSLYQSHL
`C=C(C)[C@@H]1CC[C@]2(C)CC[C@]3(C)[C@H](CC[C@@H]4[C@@]5(C)CCC(=O)C(C)(C)[C@@H]5CC[C@]43C)[C@@H]12` was tested, and the inhibition was -2.4%.
With `CC(C)(O)CCc1c(O[C@@H]2O[C@H](CO)[C@@H](O)[C@H](O)[C@H]2O)cc(O)c2c(=O)c(O)c(-c3ccc(O)cc3)oc12` [AMURENSIN] the inhibition was 15.4%.
Compound `CC1(C)O[C@H]2CC(=O)OC[C@]23[C@H]2CC[C@@]4(C)[C@H](c5ccoc5)OC(=O)[C@H]5O[C@]54[C@]2(C)C(=O)C[C@@H]13` has an inhibition of 3.6%.
In the case of `CC[C@H](CC[C@@H](C)[C@H]1CC[C@H]2[C@@H]3CC=C4C[C@@H](O)CC[C@]4(C)[C@H]3CC[C@]12C)C(C)C`, the inhibition is reported as 14.3%.
